Reference: ChEMBL document CHEMBL1269007, “Synthesis and biological evaluation of Apogossypolone derivatives as pan-active inhibitors of antiapoptotic B-cell lymphoma/leukemia-2 (Bcl-2) family proteins” (J Med Chem, 2010)
Values joined by “and” are separate entries in the source; they are usually repeats but may differ in a detail not shown here. Equal values may be shown once. Active and inactive are the calls of the source. The rule behind the calls is not given here.

Columns and labels:
Homo sapiens = species on record: Homo sapiens; assay: Induction of apoptosis in human CLL after 24 hrs by annexin V-FITC and propidium iodide staining; type: functional
How it was run: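 Freshly isolated primary leukaemic cells from CLL patients cultured in RPMI 1640 with 10% FBS and penicillin/streptomycin with various compound concentrations for 1 day. Annexin V-FITC/propidium iodide staining read by flow cytometry; annexin-V-negative, PI-negative cells counted as viable; LD50 derived from dose-response.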

Bcl-2-like protein 1 [1] = molecular target: T1, Bcl-2-like protein 1 (Homo sapiens, UniProt Q07817); assay: Binding affinity Bcl-xL by isothermal titration calorimetry assay
T1 sequence (Q07817 whole entry): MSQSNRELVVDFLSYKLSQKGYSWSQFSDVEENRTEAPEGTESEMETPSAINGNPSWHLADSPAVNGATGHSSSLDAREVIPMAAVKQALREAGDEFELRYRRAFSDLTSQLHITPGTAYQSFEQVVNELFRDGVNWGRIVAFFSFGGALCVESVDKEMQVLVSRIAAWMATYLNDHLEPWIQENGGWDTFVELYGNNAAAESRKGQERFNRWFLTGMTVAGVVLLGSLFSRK

Mus musculus [2] = assay: Toxicity in human Bcl2 expressing B6 transgenic BALB/c mouse up to 120 umol/kg, ip administered as single dose after 24 hrs; type: organism-based; settings: in vivo
How it was run: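 B6 Bcl-2 transgenic Balb/c mice, age- and sex-matched, given one intraperitoneal dose (60 or 120 μmol/kg, also 30 μmol/kg) in ethanol:Cremophor EL:saline 10:10:80, 500 μL; survival and signs of toxicity observed over 24 h before sacrifice.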

RS4-11 = assay: Induction of apoptosis in human RS4:11 cells expressing high level of Bcl-2 and Bcl-xL after 24 hrs by annexin V-FITC and propidium iodide staining; type: functional, cell-based
Mus musculus [3] = assay: Toxicity in human Bcl2 expressing B6 transgenic BALB/c mouse assessed as weight loss up to 120 umol/kg, ip administered as single dose after 24 hrs; type: organism-based; settings: in vivo
Bcl-2-like protein 1 [4] = molecular target: T1, Bcl-2-like protein 1; assay: Displacement of F-BakBH3 from Bcl-xL after 30 mins by fluorescence polarization assay
How it was run: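 GST-Bcl-XL ΔTM (100 nM) preincubated with varying compound concentrations in PBS pH 7.4 for 10 min at room temperature. FITC-labelled Bak BH3 peptide (2.5 μL of 100 nM stock) then added. Polarization read at 480/535 nm after 30 min at room temperature. Wild-type and mutant Bak BH3 peptides served as plate controls. IC50 from sigmoidal dose-response fit; mean of three independent experiments ± SE.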

PPC-1 [5] = assay: Antitumor activity against human PPC1 cells xenografted in nude mouse assessed as tumor regression at 50 mg/kg, ip administered 5 times measured on after 2 weeks relative to control; type: functional; settings: route intraperitoneal
How it was run: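 Female 6-week-old nude mice injected s.c. in the flank with 5×10^6 PPC-1 cells in 0.2 ml PBS; size-matched at 200 mm³, 6 per group. Compound given i.p. in ethanol:Cremophor EL:saline 10:10:80 (500 μL), three times in week 1, twice in week 2, once in week 3; controls got saline. Caliper volume (length × width²/2) 2–3 times weekly; T/C% = mean treated volume / mean control volume.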

[6] = molecular target: Induced myeloid leukemia cell differentiation protein Mcl-1 (Homo sapiens, UniProt Q07820); assay: Displacement of FITC-Bim BH3 peptide from Mcl-1 after 10 mins by fluorescence polarization assay
Sequence of Induced myeloid leukemia cell differentiation protein Mcl-1 (Q07820 whole entry): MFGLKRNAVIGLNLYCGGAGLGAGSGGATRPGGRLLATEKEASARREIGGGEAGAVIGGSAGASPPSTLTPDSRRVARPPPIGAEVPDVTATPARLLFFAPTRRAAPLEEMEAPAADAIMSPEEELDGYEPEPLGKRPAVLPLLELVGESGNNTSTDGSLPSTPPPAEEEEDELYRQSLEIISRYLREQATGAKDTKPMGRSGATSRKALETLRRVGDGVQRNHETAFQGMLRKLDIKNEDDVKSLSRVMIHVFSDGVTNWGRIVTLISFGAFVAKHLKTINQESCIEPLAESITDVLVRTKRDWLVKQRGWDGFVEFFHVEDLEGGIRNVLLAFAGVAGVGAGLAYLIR

PPC-1 [7] = assay: Antitumor activity against human PPC1 cells xenografted in nude mouse assessed as tumor regression at 50 mg/kg, ip administered weekly 3 times; type: functional, organism-based; set-up: dose 50 mg/kg
How it was run: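 Female 6-week-old nude mice given 5×10^6 cells in 0.2 ml PBS subcutaneously in the flank; tumours size-matched at 200 mm³, 6 mice/group. Intraperitoneal injections in ethanol:Cremophor EL:saline 10:10:80 (500 μL), three times week 1, twice week 2, once week 3; controls received saline. Caliper volume (length×width²/2) two to three times weekly; T/C% = mean treated/mean control volume.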

BP3 = assay: Induction of apoptosis in human BP3 cells expressing high level of Bfl-1 and Mcl-1 after 24 hrs by annexin V-FITC and propidium iodide staining; type: functional, cell-based
Mus musculus [8] = assay: Reduction of spleen weight in ip dosed human Bcl2 expressing B6 transgenic BALB/c mouse administered as single dose after 24 hrs; type: functional, organism-based
Mus musculus [9] = assay: Reduction of spleen weight in human Bcl2 expressing B6 transgenic BALB/c mouse at 60 umol/kg, ip administered as single dose after 24 hrs relative to control; type: functional; set-up: scale not given: the % may be the effect or the level left
Mus musculus [10] = assay: Toxicity in human PPC1 cells xenografted nude mouse assessed as weight loss at 50 mg/kg, ip administered weekly 3 times; type: organism-based, PPC-1; set-up: dose 50 mg/kg, route intraperitoneal; settings: in vivo
How it was run: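 Nude mice carrying subcutaneous flank xenografts (5×10^6 cells), size-matched at 200 mm³, 6 per group. Dosed intraperitoneally in ethanol:Cremophor EL:saline 10:10:80, three times in week 1, twice in week 2, once in week 3; saline controls. Body weight followed over treatment and reported as average percentage loss.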

Mus musculus [11] = assay: Reduction of spleen weight in human Bcl2 expressing B6 transgenic BALB/c mouse at 60 umol/kg, ip administered as single dose after 24 hrs; type: functional; set-up: scale not given: the % may be the effect or the level left
[12] = molecular target: Apoptosis regulator Bcl-2 (Homo sapiens, UniProt P10415); assay: Displacement of FITC-Bim BH3 peptide from Bcl-2 after 10 mins by fluorescence polarization assay
Sequence of Apoptosis regulator Bcl-2 (P10415 whole entry): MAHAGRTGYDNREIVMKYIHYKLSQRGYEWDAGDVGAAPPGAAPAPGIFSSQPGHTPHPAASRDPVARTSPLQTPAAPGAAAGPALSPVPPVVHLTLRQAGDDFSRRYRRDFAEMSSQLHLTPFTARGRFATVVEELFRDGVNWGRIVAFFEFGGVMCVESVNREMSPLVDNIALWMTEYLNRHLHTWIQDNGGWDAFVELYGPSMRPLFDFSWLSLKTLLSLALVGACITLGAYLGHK

Mus musculus [13] = assay: Toxicity in human PPC1 cells xenografted nude mouse assessed as mortality at 50 mg/kg, ip administered weekly 3 times; type: organism-based, PPC-1; set-up: dose 50 mg/kg, route intraperitoneal; settings: in vivo
How it was run: (§1)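 PPC-1 flank xenografts (5×10^6 cells s.c.) in female 6-week-old nude mice, size-matched at 200 mm³, 6 per group. Compound given i.p. three times in the first week in ethanol:Cremophor EL:saline 10:10:80 (500 μL); controls got saline. Survival and body weight monitored during week 1.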

Bcl-2-like protein 1 [14] = molecular target: T1, Bcl-2-like protein 1; assay: Binding affinity Bcl-xL at 200 uM by one-dimensional 1H nuclear magnetic resonance spectroscopy
[15] = Metabolic stability of the compound in rat plasma after 40 mins; type: ADME, cell-free; settings: read-out: Stability
[16] = Metabolic stability of the compound in rat microsomes after 40 mins; type: ADME, Microsome; settings: read-out: Stability
Mus musculus [17] = assay: Toxicity in human Bcl2 expressing B6 transgenic BALB/c mouse assessed as mortality at 60 umol/kg, ip administered as single dose after 24 hrs; type: organism-based; settings: in vivo
How it was run: (§2)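 Age- and sex-matched B6 Bcl2 transgenic mice (human BCL-2/IgH minigene on Balb/c background, no aggressive lymphoma yet) given a single i.p. injection of compound in 500 μL ethanol:Cremophor EL:saline 10:10:80. Controls received vehicle. Animals sacrificed at 24 h with Avertin; spleen removed and weighed.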

[18] = Cytotoxicity against human H1299 cells expressing high level of Mcl-1 after 72 hrs by ATP-LITE assay; type: functional, cell-based; settings: NCI-H1299, 72 h
How it was run: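 Cells seeded in […] or RPMI1640 with 5 mM L-glutamine, 5% FBS, penicillin/streptomycin; H460 and H1299 at 2000, PC3 at 3000 cells/well. Compounds in 0.1% DMSO final added 24 h after seeding into fresh 5% serum medium; viability by ATP-LITE luminescence after 72 h, normalised to DMSO-treated cells.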

Mus musculus [19] = assay: Toxicity in human Bcl2 expressing B6 transgenic BALB/c mouse assessed as mortality at 30 umol/kg, ip administered as single dose after 24 hrs; type: organism-based; settings: in vivo; how it was run: as §2
Bcl-2-related protein A1 = molecular target: T2, Bcl-2-related protein A1 (Homo sapiens, UniProt Q16548); assay: Displacement of F-BakBH3 from Bfl-1 after 30 mins by fluorescence polarization assay
T2 sequence (Q16548 whole entry): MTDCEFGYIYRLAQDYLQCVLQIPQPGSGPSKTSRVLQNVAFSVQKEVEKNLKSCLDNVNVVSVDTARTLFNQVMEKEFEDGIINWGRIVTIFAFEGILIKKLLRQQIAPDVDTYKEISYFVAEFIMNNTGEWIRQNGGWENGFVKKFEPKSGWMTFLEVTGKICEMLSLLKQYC

[20] = Cytotoxicity against human RS4:11 cells expressing high level of Bcl-2 and Bcl-xL after 24 hrs by annexin V-FITC and propidium iodide staining; settings: RS4-11, 24 h
Mus musculus [21] = assay: Reduction of spleen weight in human Bcl2 expressing B6 transgenic BALB/c mouse at 30 umol/kg, ip administered as single dose after 24 hrs; type: functional; set-up: scale not given: the % may be the effect or the level left
Mus musculus [22] = assay: Toxicity in human PPC1 cells xenografted nude mouse assessed as mortality at 25 mg/kg, ip administered weekly 3 times; type: organism-based, PPC-1; set-up: dose 25 mg/kg, route intraperitoneal; settings: in vivo; how it was run: as §1

SMILES | LD50 (Homo sapiens) [µM] | Kd (Bcl-2-like protein 1 [1]) [nM] | Activity (RS4-11) | IC50 (Bcl-2-like protein 1 [4]) [nM] | Ki (Bcl-2-like protein 1 [4]) [nM] | Activity (PPC-1 [5]) [%] | IC50 [6] [nM] | Ki [6] [nM] | Activity (PPC-1 [7]) | Activity (BP3) | Activity (Mus musculus [8]) | Activity (Mus musculus [10]) | IC50 [12] [nM] | Ki [12] [nM] | Activity (Bcl-2-like protein 1 [14]) | remaining at 40 min [15] [%] | Activity (Mus musculus [17]) | Activity (Mus musculus [19]) | IC50 (Bcl-2-related protein A1) [nM] | Ki (Bcl-2-related protein A1) [nM] | also measured
CC1=C(C2=C(C)C(=O)c3c(cc(O)c(O)c3CCc3ccc(C)cc3)C2=O)C(=O)c2cc(O)c(O)c(CCc3ccc(C)cc3)c2C1=O | 10 | 2500 | Dose-dependent effect | 3100 | 2070 | 33 | 2050 | 1370 | Active | Dose-dependent effect | Dose-dependent effect | 5% and 6.8% | 3120 | 2080 | Active | 86 |  |  |  |  | Activity (Homo sapiens): Dose-dependent effect; Activity (Mus musculus [2]): Non-toxic; Activity (Mus musculus [3]): 5%; Activity (Mus musculus [9]): 60%; Activity (Mus musculus [11]): 30%; Activity (Mus musculus [13]): Non-toxic
CC1=C(C2=C(C)C(=O)c3c(cc(O)c(O)c3C(=O)NCC(C)c3ccccc3)C2=O)C(=O)c2cc(O)c(O)c(C(=O)NCC(C)c3ccccc3)c2C1=O (stereo not drawn) |  |  |  | 320 | 210 |  | 470 | 310 |  |  | Dose-dependent effect |  | 230 | 150 | Active | 91 | Toxic | Non-toxic | 710 | 470 | remaining at 40 min [16]: 71%; EC50 [18]: > 30000 nM; EC50 [20]: > 30000 nM
CC1=C(C2=C(C)C(=O)c3c(cc(O)c(O)c3C(C)C)C2=O)C(=O)c2cc(O)c(O)c(C(C)C)c2C1=O | > 30 |  | Dose-dependent effect |  | 420 | 65 |  | 430 | Active | Dose-dependent effect | Dose-dependent effect | 9.3% |  | 250 | Active | 77 |  |  |  | 1470 | Activity (Mus musculus [11]): 20%
CC1=C(C2=C(C)C(=O)c3c(cc(O)c(O)c3Cc3ccc(Cl)cc3)C2=O)C(=O)c2cc(O)c(O)c(Cc3ccc(Cl)cc3)c2C1=O |  |  |  | 150 | 110 |  | 400 | 270 |  |  | Dose-dependent effect |  | 340 | 230 | Active |  | Toxic | Non-toxic | 700 | 470 | Activity (Mus musculus [21]): 76%
CC1=C(C2=C(C)C(=O)c3c(cc(O)c(O)c3Cc3ccccc3)C2=O)C(=O)c2cc(O)c(O)c(Cc3ccccc3)c2C1=O |  | 450 |  | 340 | 230 |  | 240 | 160 |  |  | Dose-dependent effect |  | 290 | 190 | Active | 95 | Toxic | Non-toxic | 650 | 430 | remaining at 40 min [16]: 91%; Activity (Mus musculus [22]): Toxic; Activity (Mus musculus [21]): 86%
Cc1cc2c(C(C)C)c(O)c(O)c(C=O)c2c(O)c1-c1c(C)cc2c(C(C)C)c(O)c(O)c(C=O)c2c1O [GOSSYPOL] |  |  |  |  |  |  |  |  |  |  |  |  |  |  |  |  |  |  |  |  | Activity (Mus musculus [22]): Toxic
